# Results taken from ChEMBL document CHEMBL5653631, “A Potent and Selective ULK1 Inhibitor Suppresses Autophagy and Sensitizes Cancer Cells to Nutrient Stress” (iScience, 2018).
# How the values were obtained:
# [1] = target: T1, cAMP-dependent protein kinase catalytic subunit PRKX (Homo sapiens) (UniProt P51817); experiment: Inhibition of human recombinant PRKX at 500 nM in presence of ATP by radiometric assay relative to control
# T1 sequence (whole entry): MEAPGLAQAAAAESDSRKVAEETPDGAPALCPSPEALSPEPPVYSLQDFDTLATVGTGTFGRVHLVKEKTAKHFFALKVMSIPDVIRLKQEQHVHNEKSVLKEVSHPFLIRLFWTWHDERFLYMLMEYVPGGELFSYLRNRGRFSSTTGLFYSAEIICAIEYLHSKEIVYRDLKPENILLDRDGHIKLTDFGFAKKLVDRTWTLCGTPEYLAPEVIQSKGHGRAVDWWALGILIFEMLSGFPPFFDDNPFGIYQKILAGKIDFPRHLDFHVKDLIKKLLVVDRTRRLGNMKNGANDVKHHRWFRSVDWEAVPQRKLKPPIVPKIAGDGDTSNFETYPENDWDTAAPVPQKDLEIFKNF
# [2] = target: Serine/threonine-protein kinase PLK2 (Homo sapiens) (UniProt Q9NYY3); experiment: Inhibition of human recombinant PLK2 at 15 nM in presence of ATP by radiometric assay relative to control
# [3] = target: Tyrosine-protein kinase Blk (Homo sapiens) (UniProt P51451); experiment: Inhibition of human recombinant BLK at 15 nM in presence of ATP by radiometric assay relative to control
# Method in brief: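 Part of a radiometric in vitro activity panel of 327 recombinant human kinases. Each kinase was tested in duplicate at one inhibitor concentration. Activity remaining was expressed as a percentage of the vehicle control, and percent inhibition was taken as 100 minus that value.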
# [4] = target: Tyrosine-protein kinase Lck (Homo sapiens) (UniProt P06239); experiment: Inhibition of human recombinant LCK at 15 nM related to control ULK1
# [5] = target: T2, cGMP-dependent protein kinase 1 (Homo sapiens) (UniProt Q13976); experiment: Inhibition of human recombinant PKG1 at 15 nM related to control ULK1
# T2 sequence (whole entry): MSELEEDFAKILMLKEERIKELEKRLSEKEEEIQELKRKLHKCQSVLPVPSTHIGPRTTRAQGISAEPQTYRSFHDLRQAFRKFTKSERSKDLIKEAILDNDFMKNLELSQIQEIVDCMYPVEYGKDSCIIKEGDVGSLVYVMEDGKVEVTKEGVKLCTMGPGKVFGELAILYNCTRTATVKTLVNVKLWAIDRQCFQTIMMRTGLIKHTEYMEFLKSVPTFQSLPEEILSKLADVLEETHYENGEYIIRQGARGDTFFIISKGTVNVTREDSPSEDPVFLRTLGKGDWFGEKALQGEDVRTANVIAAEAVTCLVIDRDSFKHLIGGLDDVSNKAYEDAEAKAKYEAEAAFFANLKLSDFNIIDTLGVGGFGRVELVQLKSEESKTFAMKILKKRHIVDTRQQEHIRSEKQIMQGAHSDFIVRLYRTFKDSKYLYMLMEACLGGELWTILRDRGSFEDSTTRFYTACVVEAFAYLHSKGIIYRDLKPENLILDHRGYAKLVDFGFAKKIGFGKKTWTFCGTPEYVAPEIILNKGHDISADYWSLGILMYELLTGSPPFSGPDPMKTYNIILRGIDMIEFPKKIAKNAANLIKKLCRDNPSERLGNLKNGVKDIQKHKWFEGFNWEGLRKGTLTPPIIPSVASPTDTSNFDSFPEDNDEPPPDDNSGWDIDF
# [6] = target: T3, Serine/threonine-protein kinase Nek1 (Homo sapiens) (UniProt Q96PY6); experiment: Inhibition of human recombinant NEK1 at 15 nM in presence of ATP by radiometric assay relative to control
# T3 sequence (whole entry): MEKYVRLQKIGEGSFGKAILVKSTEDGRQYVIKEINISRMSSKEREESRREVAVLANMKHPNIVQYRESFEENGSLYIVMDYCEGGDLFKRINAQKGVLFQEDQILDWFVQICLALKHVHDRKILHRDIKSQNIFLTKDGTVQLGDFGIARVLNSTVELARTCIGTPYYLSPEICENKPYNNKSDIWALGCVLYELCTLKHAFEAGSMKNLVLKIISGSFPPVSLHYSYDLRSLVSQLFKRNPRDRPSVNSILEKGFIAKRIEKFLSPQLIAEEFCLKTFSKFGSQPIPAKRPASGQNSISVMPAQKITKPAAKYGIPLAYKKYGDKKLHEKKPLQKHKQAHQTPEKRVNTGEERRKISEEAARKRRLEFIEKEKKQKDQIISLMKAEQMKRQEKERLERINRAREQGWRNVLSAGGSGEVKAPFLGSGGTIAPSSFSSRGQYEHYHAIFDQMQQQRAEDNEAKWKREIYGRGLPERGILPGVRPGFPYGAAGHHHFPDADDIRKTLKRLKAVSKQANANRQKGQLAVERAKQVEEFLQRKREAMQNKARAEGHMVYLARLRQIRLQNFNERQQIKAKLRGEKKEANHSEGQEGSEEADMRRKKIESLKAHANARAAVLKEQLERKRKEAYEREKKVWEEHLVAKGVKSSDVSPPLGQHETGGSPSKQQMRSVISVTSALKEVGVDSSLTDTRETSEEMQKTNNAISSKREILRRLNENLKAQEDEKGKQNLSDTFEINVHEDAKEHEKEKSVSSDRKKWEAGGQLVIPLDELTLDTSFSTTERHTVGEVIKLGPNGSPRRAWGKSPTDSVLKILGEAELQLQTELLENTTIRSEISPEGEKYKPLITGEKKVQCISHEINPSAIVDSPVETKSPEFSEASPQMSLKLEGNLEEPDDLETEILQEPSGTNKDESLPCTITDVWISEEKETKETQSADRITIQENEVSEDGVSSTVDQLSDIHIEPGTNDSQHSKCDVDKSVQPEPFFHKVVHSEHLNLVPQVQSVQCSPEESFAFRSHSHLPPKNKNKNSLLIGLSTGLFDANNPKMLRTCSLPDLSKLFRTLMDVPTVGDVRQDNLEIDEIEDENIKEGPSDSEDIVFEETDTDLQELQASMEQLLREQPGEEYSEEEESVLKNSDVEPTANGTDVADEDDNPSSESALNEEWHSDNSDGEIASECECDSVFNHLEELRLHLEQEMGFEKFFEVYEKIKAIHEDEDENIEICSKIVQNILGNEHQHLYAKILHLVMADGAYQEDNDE
# Homo sapiens = species: Homo sapiens; experiment: Inhibition of human recombinant CK1d at 40 nM related to control ULK1
# [7] = target: Protein kinase C theta type (Homo sapiens) (UniProt Q04759); experiment: Inhibition of human recombinant PKCt at 40 nM related to control ULK1
# [8] = target: Ribosomal protein S6 kinase alpha-5 (Homo sapiens) (UniProt O75582); experiment: Inhibition of human recombinant MSK1 at 40 nM in presence of ATP by radiometric assay relative to control
# [9] = target: Non-receptor tyrosine-protein kinase TYK2 (Homo sapiens) (UniProt P29597); experiment: Inhibition of human recombinant TYK2 at 40 nM related to control ULK1
# Sequence of Non-receptor tyrosine-protein kinase TYK2 (Homo sapiens) (P29597 whole entry): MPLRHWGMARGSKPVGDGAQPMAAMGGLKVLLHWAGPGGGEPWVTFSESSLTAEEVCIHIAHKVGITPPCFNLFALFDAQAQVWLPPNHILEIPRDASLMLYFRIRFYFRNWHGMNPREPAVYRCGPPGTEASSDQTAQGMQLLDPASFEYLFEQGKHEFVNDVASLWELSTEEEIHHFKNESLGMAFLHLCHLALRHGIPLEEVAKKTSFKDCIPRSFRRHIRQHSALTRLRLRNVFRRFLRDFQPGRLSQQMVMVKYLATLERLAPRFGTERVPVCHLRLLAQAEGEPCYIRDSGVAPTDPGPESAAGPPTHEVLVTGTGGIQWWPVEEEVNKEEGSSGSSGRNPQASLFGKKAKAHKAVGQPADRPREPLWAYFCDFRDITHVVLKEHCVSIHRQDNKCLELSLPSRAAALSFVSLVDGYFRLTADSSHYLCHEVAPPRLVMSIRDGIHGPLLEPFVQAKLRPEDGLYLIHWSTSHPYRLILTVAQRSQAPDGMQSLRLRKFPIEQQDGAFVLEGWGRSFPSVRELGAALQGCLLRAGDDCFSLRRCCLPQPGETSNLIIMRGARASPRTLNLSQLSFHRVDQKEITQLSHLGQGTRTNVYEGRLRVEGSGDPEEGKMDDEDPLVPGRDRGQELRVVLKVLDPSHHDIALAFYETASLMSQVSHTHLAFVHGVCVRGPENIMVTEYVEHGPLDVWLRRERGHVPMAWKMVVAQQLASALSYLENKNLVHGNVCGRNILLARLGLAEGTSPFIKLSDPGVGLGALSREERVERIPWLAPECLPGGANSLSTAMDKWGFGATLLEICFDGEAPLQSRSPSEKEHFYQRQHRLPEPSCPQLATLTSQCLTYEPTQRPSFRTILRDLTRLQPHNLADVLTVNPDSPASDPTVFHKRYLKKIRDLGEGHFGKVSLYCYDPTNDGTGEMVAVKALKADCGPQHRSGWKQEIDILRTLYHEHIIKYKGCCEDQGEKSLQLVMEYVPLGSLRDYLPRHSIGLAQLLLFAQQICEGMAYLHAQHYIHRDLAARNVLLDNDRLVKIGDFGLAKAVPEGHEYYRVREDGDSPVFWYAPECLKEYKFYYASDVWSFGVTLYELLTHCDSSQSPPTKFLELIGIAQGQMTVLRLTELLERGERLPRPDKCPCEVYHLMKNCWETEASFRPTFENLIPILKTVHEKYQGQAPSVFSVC
# Sequence of Tyrosine-protein kinase Lck (Homo sapiens) (P06239 2-509 limits assumed): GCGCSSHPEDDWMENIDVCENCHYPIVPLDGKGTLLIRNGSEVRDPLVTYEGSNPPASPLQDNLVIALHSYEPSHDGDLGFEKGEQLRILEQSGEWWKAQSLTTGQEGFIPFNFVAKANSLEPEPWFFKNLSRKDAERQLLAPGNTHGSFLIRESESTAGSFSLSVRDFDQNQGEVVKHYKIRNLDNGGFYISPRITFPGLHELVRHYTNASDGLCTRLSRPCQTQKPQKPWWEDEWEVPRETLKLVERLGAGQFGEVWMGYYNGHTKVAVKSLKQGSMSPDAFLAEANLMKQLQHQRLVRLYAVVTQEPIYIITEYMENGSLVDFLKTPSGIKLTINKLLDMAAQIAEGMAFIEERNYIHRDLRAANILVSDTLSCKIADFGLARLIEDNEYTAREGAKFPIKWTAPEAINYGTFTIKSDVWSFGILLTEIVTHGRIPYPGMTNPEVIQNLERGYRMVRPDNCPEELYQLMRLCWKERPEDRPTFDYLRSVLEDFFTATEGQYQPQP
# Sequence of Protein kinase C theta type (Homo sapiens) (Q04759 whole entry, looked up): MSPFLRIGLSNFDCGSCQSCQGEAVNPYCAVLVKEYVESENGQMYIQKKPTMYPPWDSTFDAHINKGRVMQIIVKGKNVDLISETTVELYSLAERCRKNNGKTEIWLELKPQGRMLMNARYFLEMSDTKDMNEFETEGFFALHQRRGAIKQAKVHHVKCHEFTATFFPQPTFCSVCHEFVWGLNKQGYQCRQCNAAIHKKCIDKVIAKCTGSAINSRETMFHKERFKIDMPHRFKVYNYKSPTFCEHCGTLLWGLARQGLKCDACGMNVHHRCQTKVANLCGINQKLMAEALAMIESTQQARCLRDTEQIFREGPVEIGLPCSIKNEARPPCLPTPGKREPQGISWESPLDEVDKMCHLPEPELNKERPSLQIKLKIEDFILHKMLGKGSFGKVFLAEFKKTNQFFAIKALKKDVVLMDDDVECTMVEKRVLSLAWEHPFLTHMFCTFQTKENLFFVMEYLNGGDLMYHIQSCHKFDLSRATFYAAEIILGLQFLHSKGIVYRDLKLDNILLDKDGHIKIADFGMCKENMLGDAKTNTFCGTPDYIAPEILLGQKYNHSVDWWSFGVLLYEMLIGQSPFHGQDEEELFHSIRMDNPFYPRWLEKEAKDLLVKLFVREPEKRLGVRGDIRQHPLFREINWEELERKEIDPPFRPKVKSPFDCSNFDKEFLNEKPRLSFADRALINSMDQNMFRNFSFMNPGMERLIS
# Sequence of Serine/threonine-protein kinase PLK2 (Homo sapiens) (Q9NYY3 whole entry, looked up): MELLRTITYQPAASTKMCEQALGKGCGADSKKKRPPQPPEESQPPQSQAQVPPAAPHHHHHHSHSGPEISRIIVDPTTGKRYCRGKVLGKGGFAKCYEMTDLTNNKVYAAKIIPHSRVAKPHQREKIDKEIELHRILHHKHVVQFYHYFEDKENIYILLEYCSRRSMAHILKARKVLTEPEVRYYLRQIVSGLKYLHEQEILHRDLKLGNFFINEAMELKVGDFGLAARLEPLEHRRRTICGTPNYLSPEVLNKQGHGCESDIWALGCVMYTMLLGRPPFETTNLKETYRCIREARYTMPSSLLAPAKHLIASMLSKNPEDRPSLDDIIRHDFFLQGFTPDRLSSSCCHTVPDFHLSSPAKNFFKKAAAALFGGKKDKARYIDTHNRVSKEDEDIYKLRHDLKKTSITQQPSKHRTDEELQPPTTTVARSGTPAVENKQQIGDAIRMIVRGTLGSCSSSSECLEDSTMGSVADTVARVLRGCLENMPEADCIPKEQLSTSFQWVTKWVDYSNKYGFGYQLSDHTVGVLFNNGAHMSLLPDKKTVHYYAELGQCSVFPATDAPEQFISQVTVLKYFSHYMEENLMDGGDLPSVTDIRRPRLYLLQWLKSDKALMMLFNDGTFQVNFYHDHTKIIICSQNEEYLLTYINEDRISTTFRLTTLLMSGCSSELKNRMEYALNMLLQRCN
# Sequence of Ribosomal protein S6 kinase alpha-5 (Homo sapiens) (O75582 whole entry, looked up): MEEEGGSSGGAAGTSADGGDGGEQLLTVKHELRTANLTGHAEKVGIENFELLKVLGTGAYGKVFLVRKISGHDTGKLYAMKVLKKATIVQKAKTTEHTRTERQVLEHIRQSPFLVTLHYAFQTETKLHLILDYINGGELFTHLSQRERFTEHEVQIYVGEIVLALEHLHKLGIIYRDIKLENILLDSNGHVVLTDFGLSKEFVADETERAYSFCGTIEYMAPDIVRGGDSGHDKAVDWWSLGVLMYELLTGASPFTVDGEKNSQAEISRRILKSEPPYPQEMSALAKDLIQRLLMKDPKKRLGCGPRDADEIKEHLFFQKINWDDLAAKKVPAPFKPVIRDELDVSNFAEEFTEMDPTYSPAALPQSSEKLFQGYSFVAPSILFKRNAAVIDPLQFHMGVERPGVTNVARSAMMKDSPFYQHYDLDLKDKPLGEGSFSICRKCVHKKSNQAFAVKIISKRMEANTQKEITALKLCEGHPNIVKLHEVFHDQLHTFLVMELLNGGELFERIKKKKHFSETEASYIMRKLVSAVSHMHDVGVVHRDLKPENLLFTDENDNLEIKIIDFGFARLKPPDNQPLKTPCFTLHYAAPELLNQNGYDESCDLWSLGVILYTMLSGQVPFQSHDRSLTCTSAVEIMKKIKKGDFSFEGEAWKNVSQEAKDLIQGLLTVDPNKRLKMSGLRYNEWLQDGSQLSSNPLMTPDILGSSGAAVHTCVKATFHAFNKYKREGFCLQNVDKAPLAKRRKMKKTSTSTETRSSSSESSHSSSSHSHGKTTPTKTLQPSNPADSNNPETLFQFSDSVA
# Sequence of Tyrosine-protein kinase Blk (Homo sapiens) (P51451 2-505 limits assumed): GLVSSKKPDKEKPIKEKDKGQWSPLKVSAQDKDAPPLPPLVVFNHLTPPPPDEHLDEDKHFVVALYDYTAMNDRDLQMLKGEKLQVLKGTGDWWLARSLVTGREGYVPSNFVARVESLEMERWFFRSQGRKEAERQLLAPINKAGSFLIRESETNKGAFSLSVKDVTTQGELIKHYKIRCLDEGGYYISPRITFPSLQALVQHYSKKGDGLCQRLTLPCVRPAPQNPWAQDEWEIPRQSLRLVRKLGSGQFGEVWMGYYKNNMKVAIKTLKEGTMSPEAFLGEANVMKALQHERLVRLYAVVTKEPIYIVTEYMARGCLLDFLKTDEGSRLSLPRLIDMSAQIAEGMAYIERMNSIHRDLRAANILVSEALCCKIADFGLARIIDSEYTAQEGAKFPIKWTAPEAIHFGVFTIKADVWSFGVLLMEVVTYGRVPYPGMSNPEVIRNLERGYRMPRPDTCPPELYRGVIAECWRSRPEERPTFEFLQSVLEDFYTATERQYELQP
smiles,measurement,setting,value
CNC(=O)c1ccccc1Oc1nc(Nc2cc(OC)c(OC)c(OC)c2)ncc1Br,inhibition,[1],16%
CC(C)[C@H](NC(=O)c1cc(-c2cnn3cc(-c4ccc(OCCN5CCCCC5)cc4)cnc23)cs1)C(F)(F)F,inhibition,[2],4%
same,inhibition,[3],10%
same,fold change (FC),[4],0.13
same,fold change (FC),[5],0
same,inhibition,[6],3%
O=C(N[C@@H](C1CC1)C(F)(F)F)c1cc(-c2cnn3cc(-c4ccc(F)cc4)cnc23)cs1,fold change (FC),Homo sapiens,0.04
same,fold change (FC),[7],0
same,inhibition,[8],0%
same,fold change (FC),[9],0.01
